This note sets out measurements from article PMC8028158 (ACS Omega, 2021).

One experiment has as its target T1, TRPC6 (Mus musculus, UniProt Q61143).
T1 sequence (Q61143 1-930): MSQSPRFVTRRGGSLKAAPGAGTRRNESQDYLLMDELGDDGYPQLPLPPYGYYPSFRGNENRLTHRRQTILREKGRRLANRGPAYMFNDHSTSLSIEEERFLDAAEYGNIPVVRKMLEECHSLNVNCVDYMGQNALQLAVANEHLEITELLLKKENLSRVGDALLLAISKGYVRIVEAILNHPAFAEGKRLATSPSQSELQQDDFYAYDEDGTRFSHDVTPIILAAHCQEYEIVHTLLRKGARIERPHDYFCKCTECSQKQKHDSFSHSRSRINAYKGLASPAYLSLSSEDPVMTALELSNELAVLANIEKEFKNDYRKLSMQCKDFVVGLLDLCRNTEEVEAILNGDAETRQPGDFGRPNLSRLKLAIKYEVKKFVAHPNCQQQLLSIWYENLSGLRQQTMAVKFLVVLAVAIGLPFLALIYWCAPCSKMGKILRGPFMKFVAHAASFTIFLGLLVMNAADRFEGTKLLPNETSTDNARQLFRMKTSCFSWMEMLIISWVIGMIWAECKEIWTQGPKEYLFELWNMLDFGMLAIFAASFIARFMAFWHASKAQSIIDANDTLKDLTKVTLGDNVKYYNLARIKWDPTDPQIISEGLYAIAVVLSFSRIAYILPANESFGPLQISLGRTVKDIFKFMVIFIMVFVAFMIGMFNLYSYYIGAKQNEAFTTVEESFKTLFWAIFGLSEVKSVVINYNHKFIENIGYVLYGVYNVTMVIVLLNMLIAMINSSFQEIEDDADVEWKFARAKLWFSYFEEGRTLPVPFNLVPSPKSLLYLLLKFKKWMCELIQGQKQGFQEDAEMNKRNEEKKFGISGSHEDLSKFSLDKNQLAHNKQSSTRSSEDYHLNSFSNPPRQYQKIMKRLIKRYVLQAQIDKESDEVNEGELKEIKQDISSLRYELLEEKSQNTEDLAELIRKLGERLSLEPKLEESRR
The experiment is described as follows: Whole-cell voltage clamp of TRPC6 currents evoked by GSK1702934A. In kind it is cell-based. An outline of the steps: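 TRPC6-expressing HEK293 cells were recorded with voltage ramps to obtain current–voltage relationships. Current was activated by GSK1702934A (1 μM) and test compound was applied at varying concentrations. IC50 was derived from a Hill-equation fit of the concentration-response curve.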

In a further experiment the test system is MKN-45 cells. The experiment is described as follows: MTT cell viability assay, MKN-45. It counts as cell-based, human. The note with it: Homo sapiens, MKN-45, 72 h, read-out: IC50 cell proliferation, MKN-45. An outline of the steps: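 Cells were seeded at 2000 per well, incubated overnight and exposed to test compound for 72 h. MTT was added for 4 h, formazan was dissolved in DMSO and absorbance was read at 570 nm. Viability was normalized to untreated wells, giving mean ± SEM of three trials. IC50 was calculated from relative survival.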

In the case of `COc1cccc2sc(N(CCN(C)C)C(=O)c3ccc4c(c3)CCCC4)nc12` [Compound 1s, N-(2-(dimethylamino)ethyl)-N-(4-methoxybenzo[d]thiazol-2-yl)-5,6,7,8-tetrahydronaphthalene-2-carboxamide], the IC50 against TRPC6 was found to be 4.19 ± 0.04 µM; in the experiment with MKN-45 cells, 8 ± 0.51 µM. Besides, the “Effect on TRPC6 currents” value on TRPC6 (evoked by GSK1702934A 1 μM, whole-cell voltage clamp) is “immediately suppressed”.
